Consider 3 molecules from ChEMBL document CHEMBL1126882, “Orally active central dopamine and serotonin receptor ligands: 5-, 6-, 7-, and 8-[[trifluoromethyl)sulfonyl]oxy]-2-(di-n-propylamino)tetralins and the formation of active metabolites in vivo” (J Med Chem, 1993).

Data set [1] concerns the target T1, Dopamine receptor (Rattus norvegicus) (UniProt P25115+P19020+P30729+P18901+P61169). The data set can be described thus: (§1) Effective dose for half-maximal decrease in the accumulation of DOPA in reserpinized rat brain striatal area by sc administration; Inactive. It counts as functional, organism-based. The procedure, abridged:
(§2)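 Male Sprague-Dawley rats (200-300 g) got reserpine 5 mg/kg sc 18 h before. The test drug (saline) was given sc or po (po rats fasted 18 h), with NSD 1015, 30 min before decapitation. DOPA and 5-HTP in limbic, striatal and hemispheral tissue were measured by HPLC-ED. ED50 (half-maximal decrease) was taken from 4-6-dose curves, with deviation estimated graphically from SEM.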

Data set [2] can be described thus: (§3) Effective dose for half-maximal decrease in the accumulation of 5-hydroxytryptophan (5-HTP) in reserpinized rat brain hemispheral area by sc administration. It counts as functional. An outline of the steps:
as §2

The nature of data set [3]: (§4) Effective dose for half-maximal decrease in the accumulation of 5-hydroxytryptophan (5-HTP) in reserpinized rat brain hemispheral area by po administration. The format is functional. An outline of the steps:
as §2

Data set [4] concerns the target T1, Dopamine receptor (Rattus norvegicus). The data set can be described thus: (§5) Effective dose for half-maximal decrease in the accumulation of DOPA in reserpinized rat brain limbic area by sc administration; Inactive. It counts as functional, organism-based. An outline of the steps:
as §2

A further data set concerns the target D(2) dopamine receptor (Rattus norvegicus, UniProt P61169). The data set can be described thus: Binding affinity against dopamine receptor D2 in homogenated rat brain tissue, using by [3H]spiperone as radioligand. The format is tissue-based. The procedure, abridged: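 Rat striatal membranes were prepared in 50 mM potassium phosphate (pH 7.4). They were incubated with 0.5 nM [3H]spiperone (3 mg original tissue) for 10 min at 37 °C. Specific binding was defined with 10 μM 6,7-ADTN. Six drug concentrations (10⁻⁴-10⁻⁹ M) were tested, in triplicate or in a single experiment.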

Data set [5] addresses T1, Dopamine receptor (Rattus norvegicus). The data set can be described thus: (§6) Effective dose for half-maximal decrease in the accumulation of DOPA in reserpinized rat brain hemispheral area by sc administration; Inactive. The format is functional, organism-based. An outline of the steps:
as §2

Data set [6] concerns the target T2, 5-hydroxytryptamine receptor 1A (Rattus norvegicus, UniProt P19327).
T2 sequence (P19327 whole entry): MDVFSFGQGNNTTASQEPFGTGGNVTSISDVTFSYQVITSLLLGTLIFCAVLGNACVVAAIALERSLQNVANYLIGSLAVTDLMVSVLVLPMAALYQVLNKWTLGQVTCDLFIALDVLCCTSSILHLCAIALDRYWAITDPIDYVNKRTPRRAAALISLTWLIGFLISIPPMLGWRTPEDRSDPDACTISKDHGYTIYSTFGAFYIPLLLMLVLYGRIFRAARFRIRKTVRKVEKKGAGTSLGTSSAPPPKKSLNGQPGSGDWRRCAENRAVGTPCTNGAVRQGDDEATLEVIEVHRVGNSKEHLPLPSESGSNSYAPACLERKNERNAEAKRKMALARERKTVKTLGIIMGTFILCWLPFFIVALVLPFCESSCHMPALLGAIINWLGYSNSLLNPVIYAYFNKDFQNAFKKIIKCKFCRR
The data set can be described thus: (§7) Binding affinity against 5-hydroxytryptamine 1A receptor in homogenated rat brain tissue, using by [3H]8-OH-DPAT as radioligand. The format is tissue-based. The procedure, abridged:
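Rat brain homogenate was washed and preincubated in 50 mM Tris (pH 8.0) containing NaCl, CaCl2 and MgCl2, plus 10 μM pargyline. It was incubated with 1 nM [3H]-8-OH-DPAT (final) for 15 min at 37 °C, then vacuum-filtered and counted by scintillation. Nonspecific binding was defined with 10 μM 5-HT. Six drug concentrations (10⁻⁴-10⁻⁹ M) were tested, triplicate or single run. IC50 came from a semilog plot with linear regression.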

Data set [7] in a line: (§8) Effective dose for half-maximal decrease in the accumulation of 5-hydroxytryptophan (5-HTP) in reserpinized rat brain striatal area by po administration. The format is functional. An outline of the steps:
as §2

Data set [8] has as its target T1, Dopamine receptor (Rattus norvegicus). The data set can be described thus: Effective dose for half-maximal decrease in the accumulation of DOPA in reserpinized rat brain limbic area by po administration. The format is functional, organism-based. The procedure, abridged:
as §2

A short description of data set [9]: (§9) Effective dose for half-maximal decrease in the accumulation of 5-hydroxytryptophan (5-HTP) in reserpinized rat brain limbic area by po administration. It counts as functional. An outline of the steps: as §2
Data set [10] in a line: (§10) Effective dose for half-maximal decrease in the accumulation of 5-hydroxytryptophan (5-HTP) in reserpinized rat brain striatal area by sc administration. The format is functional. The procedure, abridged:
as §2

Data set [11] is described as follows: (§11) Effective dose for half-maximal decrease in the accumulation of 5-hydroxytryptophan (5-HTP) in reserpinized rat brain limbic area by sc administration. It counts as functional. The procedure, abridged:
as §2

Data set [12] addresses T1, Dopamine receptor (Rattus norvegicus). The data set can be described thus: Effective dose for half-maximal decrease in the accumulation of DOPA in reserpinized rat brain hemispheral area by po administration; Inactive. It counts as functional, organism-based. The procedure, abridged:
as §2

The target is the same in data set [13]. In words: Effective dose for half-maximal decrease in the accumulation of DOPA in reserpinized rat brain striatal area by po administration. The format is functional, organism-based. The procedure, abridged: as §2
The test system of data set [14] is Rattus norvegicus. The data set can be described thus: Effective dose for half-maximal decrease in the accumulation of 5-hydroxytryptophan (5-HTP) in reserpinized rat brain hemispheral area by po administration; Inactive. It counts as functional, organism-based. The procedure, abridged: as §2
Data set [15] has as its system Rattus norvegicus. In words: post-synaptic agonistic effects by increase in locomotor activity at the dose of 0.08 umol/kg, sc in reserpinized rat. The format is functional. The procedure, abridged:
(§12)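 Male Sprague-Dawley rats (200-300 g) given reserpine 5 mg/kg sc in the neck 18 h before testing. The test compound, in 0.9% saline, was given sc in the neck (n = 4-5). Rats were placed singly in photocell motility meters right after dosing. Counts were recorded over 30 min, alongside gross behavioural observation of 5-HT and DA signs. Statistics: ANOVA with Fischer's PLSD versus reserpine controls.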

For data set [16], the system named is Rattus norvegicus. The data set can be described thus: Effective dose for half-maximal decrease in the accumulation of 5-hydroxytryptophan (5-HTP) in reserpinized rat brain limbic area by po administration; Inactive. The format is functional, organism-based. The procedure, abridged:
as §2

Data set [17] concerns the target T1, Dopamine receptor (Rattus norvegicus). The data set can be described thus: Effective dose for half-maximal decrease in the accumulation of DOPA in reserpinized rat brain hemispheral area by po administration. It counts as functional, organism-based. The procedure, abridged: as §2
Data set [18] relates to Rattus norvegicus. In words: Effective dose for half-maximal decrease in the accumulation of 5-hydroxytryptophan (5-HTP) in reserpinized rat brain striatal area by po administration; Inactive. The format is functional, organism-based. An outline of the steps: as §2
Data set [19] concerns the target T1, Dopamine receptor (Rattus norvegicus). The data set can be described thus: Effective dose for half-maximal decrease in the accumulation of DOPA in reserpinized rat brain striatal area by sc administration. The format is functional, organism-based. The procedure, abridged: as §2
In data set [20] the target is T2, 5-hydroxytryptamine receptor 1A. The description is as §7. It counts as tissue-based. An outline of the steps: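 Rat brain homogenate was washed and preincubated in 50 mM Tris (pH 8.0) containing NaCl, CaCl2 and MgCl2, plus 10 μM pargyline. Nonspecific binding was defined with 10 μM 5-HT. Six drug concentrations (10⁻⁴-10⁻⁹ M) were tested, triplicate or single run. IC50 came from a semilog plot with linear regression.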
This is another data set of the same source.

For data set [21], the target named is T1, Dopamine receptor (Rattus norvegicus). In words: Effective dose for half-maximal decrease in the accumulation of DOPA in reserpinized rat brain limbic area by sc administration. The format is functional, organism-based. The procedure, abridged:
as §2

For data set [22], the species on record is Rattus norvegicus. In words: DA agonist induced behavior was charecterised by increased locomotion, sniffing and licking.++ indicates high intensity of behavioral effect. The format is functional, organism-based. An outline of the steps: as §12
Data set [23] deals with Rattus norvegicus. Described as §1. It counts as functional, organism-based. The procedure, abridged: as §2
Data set [24] relates to Rattus norvegicus. The data set is described as §3. The format is functional. An outline of the steps: as §2
Data set [25] deals with Rattus norvegicus. The description is as §4. It counts as functional. An outline of the steps:
as §2

The test system of data set [26] is Rattus norvegicus. Described as §5. It counts as functional, organism-based. An outline of the steps:
as §2

Data set [27] concerns Rattus norvegicus. The data set can be described thus: Effective dose for half-maximal decrease in the accumulation of DOPA in reserpinized rat brain striatal area by po administration; Partial response at the highest dose tested. It counts as functional, organism-based. The procedure, abridged: as §2
The subject of data set [28] is Rattus norvegicus. The data set is described as §6. It counts as functional, organism-based. The procedure, abridged:
as §2

Data set [29] can be described thus: Half-lives were estimated from the elimination phase of the blood conc-time curve after oral administration. The format is ADME, organism-based. To be noted: rat, whole blood. The procedure, abridged:
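Male Sprague-Dawley rats (300 g) with arterial catheters were dosed 24 h after surgery. Doses: 40 μmol/kg po by gavage and 5 μmol/kg iv, or 20 po and 1 iv. Po rats were fasted 18 h. Blood was sampled from 5 min to 12 h and measured by GC-MS after extraction at pH 11 against an internal standard, samples in duplicate. AUC po/iv came from n = 4 per route. Half-life was read graphically from the oral elimination phase.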

Data set [30] deals with Rattus norvegicus. The description is as §8. It counts as functional. An outline of the steps: as §2
Data set [31] relates to Rattus norvegicus. The description is as §9. The format is functional. An outline of the steps: as §2
For data set [32], the system named is Rattus norvegicus. The description is as §10. The format is functional. An outline of the steps:
as §2

For data set [33], the system named is Rattus norvegicus. The description is as §11. It counts as functional. An outline of the steps: as §2
Data set [34] concerns Rattus norvegicus. In words: post-synaptic agonistic effects by increase in locomotor activity at the dose of 0.2 umol/kg, sc in reserpinized rat (p<0.005). It counts as functional. The procedure, abridged: as §12
The subject of data set [35] is Rattus norvegicus. In words: Effective dose for half-maximal decrease in the accumulation of DOPA in reserpinized rat brain limbic area by po administration; Partial response at the highest dose tested. The format is functional, organism-based. An outline of the steps:
as §2

Activity calls are given as the source filed them. The rule behind the calls is not given here.

D(2) dopamine receptor, sequence (P61169 whole entry): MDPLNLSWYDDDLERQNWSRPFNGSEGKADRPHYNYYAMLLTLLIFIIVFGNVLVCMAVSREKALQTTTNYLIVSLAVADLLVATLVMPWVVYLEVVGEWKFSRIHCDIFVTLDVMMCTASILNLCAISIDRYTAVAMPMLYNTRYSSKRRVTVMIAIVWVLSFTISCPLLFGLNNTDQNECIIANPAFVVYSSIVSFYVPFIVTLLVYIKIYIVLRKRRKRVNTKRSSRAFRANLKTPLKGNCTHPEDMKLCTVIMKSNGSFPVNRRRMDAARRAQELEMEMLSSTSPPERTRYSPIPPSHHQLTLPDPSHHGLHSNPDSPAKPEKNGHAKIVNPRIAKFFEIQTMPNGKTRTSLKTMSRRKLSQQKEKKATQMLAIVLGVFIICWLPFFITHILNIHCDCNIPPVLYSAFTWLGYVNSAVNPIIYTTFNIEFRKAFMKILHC

For `CCCN(CCC)C1CCc2cccc(OC)c2C1` (stereo unspecified), the ED50 result in data set [1], in data set [4], in [5] and in data set [12] was “inactive” in each case. Besides, the ED50 in data set [2] was 0.2 µmol/kg; in [3], 2.3 µmol/kg; in [7], 3.2 µmol/kg; in data set [8], 5.5 µmol/kg; in data set [9] it was 3.2 µmol/kg; in data set [10] it was 0.3 µmol/kg. The figures for the 50% effective dose (ED50) in data set [11] and in [13] were 0.3 µmol/kg and 12.5 µmol/kg, respectively. For the same molecule, the figures for the inhibition constant Ki (on D(2) dopamine receptor; in data set [6]) were 160 nM and 10 nM, respectively.
`CCCN(CCC)C1CCc2c(O)cccc2C1` (stereo unspecified) [5-OH-DPAT]: the ED50 result (in the data set on Rattus norvegicus [14]; in data set [1]; in the data set with Rattus norvegicus [16]; in the data set with Rattus norvegicus [18]; in [4]; in data set [5]) was “inactive” throughout. Also, in the data set on Rattus norvegicus [15], the Counts/30 is 60 min. In addition, the ED50 in [17] turned out to be 4 µmol/kg; in [19], 0.01 µmol/kg; in data set [8], 0.7 µmol/kg; in [13] it was 0.5 µmol/kg; in [21], 0.01 µmol/kg. Also, in data set [20], the Ki was 1040 nM. Besides, the Behavioral observation result in the data set listed under Rattus norvegicus [22] was “Active”.
`CCCN(CCC)C1CCc2cccc(O)c2C1` (stereo unspecified) [8-OH-DPAT]: the ED50 result in the data set with Rattus norvegicus [23], in the data set on Rattus norvegicus [26] and with Rattus norvegicus [28] was “inactive” in each case. The ED50 in the data set with Rattus norvegicus [24] is 0.07 µmol/kg; with Rattus norvegicus [25], 7.6 µmol/kg; in the data set with Rattus norvegicus [27], “Weak activity”; in the data set on Rattus norvegicus [30], 7.9 µmol/kg; in the data set with Rattus norvegicus [31] it was 3 µmol/kg; in the data set with Rattus norvegicus [32] it was 0.04 µmol/kg. Also, the ED50 was 0.05 µmol/kg with Rattus norvegicus [33] and “Weak activity” in the data set on Rattus norvegicus [35]. Moreover, the half-life in [29] was 72 min. Also, in the data set on Rattus norvegicus [34], the Counts/30 came to 66 counts/30 min.

What is called ED50 is the dose that gives a 50% effect, or the effect in half of the subjects. In general, Ki refers to a measure of affinity in units of concentration, obtained from inhibition or displacement. The low end stands for tighter binding, the high end for weaker binding. Broadly, the half-life is the time in which the quantity being followed falls by half.
